Source: ChEMBL document CHEMBL1221211, “Synthesis enables identification of the cellular target of leucascandrolide A and neopeltolide” (Nat Chem Biol, 2008)
Calls of active or inactive are those of the source. The rule behind the calls is not given here.

Assays:
[1] = system: Saccharomyces cerevisiae; assay: Antifungal activity against Saccharomyces cerevisiae W303-1A in glucose agar media at 1 ug […] by disk diffusion method; format: functional; conditions: read-out: DIZ
Summary of the method: (§1)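 W303-1A grown to saturation in YPD at RT, diluted 10-fold, spread onto YPD (2% glucose) or YPGly (3% v/v glycerol) agar; compound in 20 μl water applied to paper discs placed on agar; plates incubated 2–3 days at 30°C; growth-inhibition zone diameter read.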

[2] = system: Saccharomyces cerevisiae; assay: Effect on cytochrome c oxidase activity of respiratory chain in Saccharomyces cerevisiae W303-1A mitochondria at […]
[3] = Inhibition of bovine Cytochrome b-c1 complex; parameters: species or system Bos taurus
Summary of the method: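 Bovine heart mitochondrial bc1 complex purified (DEAE wash 150 mM NaCl, 150–400 mM NaCl gradient), diluted to 0.686 mg/ml in 50 mM phosphate pH 7.5, 300 mM NaCl, 0.1 g/l dodecyl maltoside; activity assayed in 40 mM potassium phosphate pH 7.4, 0.5 mM EDTA by monitoring reduction of equine cytochrome c; dose-response.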

[4] = molecular target: T1, Succinate dehydrogenase [ubiquinone] cytochrome b small subunit, mitochondrial (Saccharomyces cerevisiae) (UniProt P37298); assay: Effect on succinate:ubiquinone oxidoreductase activity of respiratory chain in Saccharomyces cerevisiae W303-1A mitochondria at […]
T1 sequence (whole entry): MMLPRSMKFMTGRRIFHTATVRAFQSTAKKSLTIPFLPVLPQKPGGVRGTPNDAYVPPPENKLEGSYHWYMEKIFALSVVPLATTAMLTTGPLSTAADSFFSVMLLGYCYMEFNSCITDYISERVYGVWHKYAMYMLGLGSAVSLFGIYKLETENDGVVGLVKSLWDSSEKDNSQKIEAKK

[5] = system: A549; assay: Inhibition of cell proliferation in human A549 cells in after 48 hrs; format: functional; conditions: A549, 48 h
[6] = (§2) Inhibition of bc1 complex in human A549 cells assessed as reduction in ATP production in presence of 10 mM of 2-DG; format: cell-based
Summary of the method: (§3)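 A549 cells seeded at 2500 cells/well, left 4 h, then given graded compound with or without 10 mM 2-deoxyglucose for 30 min; duplicate wells; ATP by luciferase luminescence, converted to nmol/cell via ATP standard curve; expressed as % of vehicle; IC50 from ATP decrease.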

[7] = system: PC-3; assay: Inhibition of cell proliferation in human PC3 cells in after 48 hrs; format: functional; conditions: PC-3, 48 h
[8] = Inhibition of Saccharomyces cerevisiae Cytochrome b-c1 complex
[9] = system: Saccharomyces cerevisiae; assay: Effect on NADH dehydrogenase in respiratory chain of Saccharomyces cerevisiae W303-1A mitochondria at […]
[10] = system: A549; assay: Inhibition of bc1 complex in human A549 cells assessed as reduction in ATP production; format: cell-based; summary of the method: as §3
[11] = system: HCT-116; assay: Inhibition of cell proliferation in human HCT116 cells in after 48 hrs; format: functional; conditions: HCT-116, 48 h
[12] = system: Saccharomyces cerevisiae; assay: Antifungal activity against Saccharomyces cerevisiae W303-1A in glycerol agar media at 1 ug […] by disk diffusion method; format: functional; conditions: read-out: DIZ; summary of the method: as §1
[13] = system: A549; assay: as §2; format: cell-based; summary of the method: as §3
[14] = system: HCT-116; assay: Induction of cell cycle arrest in human HCT116 assessed as accumulation at G2/M-phase at 10 uM after 24 hrs by FACS analysis; format: functional
[15] = system: MCF7; assay: Cytotoxicity against human MCF7 cells; format: functional
[16] = system: SK-OV-3; assay: Cytotoxicity against human SKOV3 cells; format: functional
[17] = system: SK-MEL-5; assay: Cytotoxicity against human SK-MEL-5 […]; format: functional
[18] = system: NCI/ADR-RES; assay: Cytotoxicity against human NCI/ADR-RES cells; format: functional
[19] = system: A549; assay: Cytotoxicity against human A549 cells; format: functional
[20] = system: NCI-H226; assay: Cytotoxicity against human NCI-H226 cells; format: functional
[21] = system: CAKI-1; assay: Cytotoxicity against human Caki1 cells; format: functional
[22] = system: PC-3; assay: Cytotoxicity against human PC3 cells; format: functional
[23] = system: OVCAR-8; assay: Cytotoxicity against human OVCAR8 cells; format: functional
[24] = system: HCT-116; assay: Cytotoxicity against human HCT116 cells; format: functional
[25] = system: SF-268; assay: Cytotoxicity against human SF268 cells; format: functional
[26] = system: HCT-116; assay: Induction of cell cycle arrest in human HCT116 assessed as accumulation at G1-phase at 10 uM after 24 hrs by FACS analysis; format: functional
[27] = system: 786-0; assay: Cytotoxicity against human 786-0 cells; format: functional
[28] = system: DU-145; assay: Cytotoxicity against human DU145 cells; format: functional
[29] = system: M14; assay: Cytotoxicity against human M14 cells; format: functional
[30] = system: HCT-116; assay: Induction of cell cycle arrest in human HCT116 assessed as accumulation at S-phase at 10 uM after 24 hrs by FACS analysis; format: functional
[31] = system: Malme-3M; assay: Cytotoxicity against human MALME-3M cells; format: functional
[32] = system: K562; assay: Cytotoxicity against human K562 cells; format: functional
[33] = system: Saccharomyces cerevisiae; assay: Antifungal activity against Saccharomyces cerevisiae W303-1A harboring rvs161 deficient mutant gene supersensitive strain in galactose agar media at 50 uM after 24 hrs by spectrophotometry; format: functional, organism-based
[34] = system: HCT-116; assay: Induction of cell cycle arrest in human HCT116 assessed as accumulation at G2/M-phase at 100 uM after 24 hrs by FACS analysis; format: functional
[35] = system: 143B; assay: Inhibition of bc1 complex in human 143B cells assessed as reduction in ATP production in presence of […] of CCCP; format: cell-based
[36] = system: Saccharomyces cerevisiae; assay: Antifungal activity against Saccharomyces cerevisiae W303-1A harboring kcs1 deficient mutant gene in galactose agar media at 50 uM after 24 hrs by spectrophotometry; format: functional, organism-based
[37] = system: Saccharomyces cerevisiae; assay: Antifungal activity against Saccharomyces cerevisiae W303-1A harboring snf6 deficient mutant gene in galactose agar media at 50 uM after 24 hrs by spectrophotometry; format: functional, organism-based
[38] = system: Saccharomyces cerevisiae; assay: Inhibition of cellular respiration in Saccharomyces cerevisiae W303-1A assessed as level of cytochrome b at 10 uM in presence of inhibitor; format: functional, organism-based
[39] = system: HCT-116; assay: Induction of cell cycle arrest in human HCT116 assessed as accumulation at G1-phase at 100 uM after 24 hrs by FACS analysis; format: functional
[40] = system: HCT-116; assay: Effect on cellular respiration in human HCT116 cells assessed as increase in NADH level at 2.5 uM by fluorescence assay; format: functional
Summary of the method: (§4)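 HCT116 cells seeded at 200 000 per collagen-coated dish, grown 41 h at 37°C, fresh medium 30–60 min; NADH autofluorescence by spinning-disk confocal microscopy (ex 350 ± 25, em 457 ± 25 nm) every 30 s at 37°C, baseline then 4 min after compound; % change from average initial vs post-addition fluorescence.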

[41] = system: 143B; assay: Inhibition of bc1 complex in human 143B cells assessed as reduction in oxygen uptake at 25 nM in presence of […] of CCCP; format: cell-based
Summary of the method: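 143B cells (4 × 10^6 per aliquot) in serum-free medium in stirred respirometer chamber at 37°C; O2 consumption by oxygen electrode; compound added dose-wise, then CCCP uncoupler added to test whether respiration returns.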

[42] = system: Saccharomyces cerevisiae; assay: Antifungal activity against Saccharomyces cerevisiae petite strain in glucose agar media at 0.5 ug […] by disk diffusion method; format: functional; conditions: read-out: DIZ
Summary of the method: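 Petite (ρ0) W303-1A made by ethidium bromide (25 μg/ml) treatment in minimal glucose medium, regrown drug-free, identified as white colonies failing to grow on YPGly. Saturated YPD culture diluted 10-fold, spread on glucose agar; compound in 20 μl water on paper discs; 2–3 days at 30°C; zone of inhibition read.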

[43] = system: HCT-116; assay: Induction of cell cycle arrest in human HCT116 assessed as accumulation at S-phase at 100 uM after 24 hrs by FACS analysis; format: functional; conditions: HCT-116, 24 h
[44] = system: HCT-116; assay: Effect on cellular respiration in human HCT116 cells assessed as increase in NADH level at 0.5 uM by fluorescence assay; format: functional, cell-based; summary of the method: as §4
[45] = system: Saccharomyces cerevisiae; assay: Inhibition of Saccharomyces cerevisiae NADH oxidase at 10 nM
[46] = system: Saccharomyces cerevisiae; assay: Antifungal activity against Saccharomyces cerevisiae W303-1A harboring snf4 deficient mutant gene in galactose agar media at 50 uM after 24 hrs by spectrophotometry; format: functional, organism-based
[47] = system: Saccharomyces cerevisiae; assay: Antifungal activity against Saccharomyces cerevisiae W303-1A harboring atg11 deficient mutant gene in galactose agar media at 50 uM after 24 hrs by spectrophotometry; format: functional, organism-based
[48] = system: Saccharomyces cerevisiae; assay: Antifungal activity against Saccharomyces cerevisiae W303-1A in galactose agar media at 50 uM after 24 hrs by spectrophotometry; format: functional, organism-based
[49] = system: Saccharomyces cerevisiae; assay: Antifungal activity against Saccharomyces cerevisiae W303-1A in glucose agar media at 0.5 ug after 2 to 3 days by disk diffusion method; conditions: read-out: DIZ

For `CCC[C@@H]1C[C@H](OC)C[C@H](C)C[C@@H]2C[C@@H](OC(=O)/C=C\CCc3coc(/C=C\CNC(=O)OC)n3)C[C@H](CC(=O)O1)O2` [NEOPELTOLIDE], the zone of inhibition at 1 µg/disc [1] was 33 mm, the Activity [2] was “inactive” and the IC50 [3] was 2 nM. The Activity [4] was “inactive”, the GI50 [5] was 0.5 nM and the IC50 [6] was 1.3 nM. The GI50 [7] was 0.3 nM, the IC50 [8] was 0.6 nM and the Activity [9] was “inactive”. For the same compound, the inhibition [10] was “inactive”, the GI50 [11] was 0.5 nM and the zone of inhibition at 1 µg/disc [12] was 46 mm.
In the case of `CC(=O)O[C@H]1C(=O)[C@@]2(C)[C@H]([C@H](OC(=O)c3ccccc3)[C@]3(O)C[C@H](OC(=O)[C@H](O)[C@@H](NC(=O)c4ccccc4)c4ccccc4)C(C)=C1C3(C)C)[C@]1(OC(C)=O)CO[C@@H]1C[C@@H]2O`, the inhibition [13] is reported as “inactive”.
With `COC(=O)NC/C=C\c1nc(CC/C=C\C(=O)O[C@@H]2C[C@H]3C[C@H](OC)C[C@H]4O[C@@H](CC[C@@H]4C)C[C@H](/C=C/CC(C)C)OC(=O)C[C@@H](C2)O3)co1` the Activity [14] was 8%, the GI50 [15] was 280 nM and the GI50 [16] was 670 nM. For the same compound, the GI50 [17] was 670 nM, the GI50 [18] was 670 nM and the GI50 [19] was 670 nM. The GI50 [20] was 280 nM, the GI50 [21] was 670 nM and the GI50 [22] was 280 nM. The GI50 [23] was 280 nM, the GI50 [24] was 670 nM and the GI50 [25] was 280 nM. The Activity [26] was 71%, the GI50 [27] was 280 nM and the GI50 [28] was 670 nM. The GI50 [29] was 280 nM, the Activity [30] was 17% and the GI50 [31] was 670 nM. For the same compound, the GI50 [32] was 280 nM.
With `CCCCC[C@H]1C[C@@H]2CCC[C@@H](C[C@@H](OC)C[C@@H]3C[C@@H](OC(=O)/C=C\CCc4coc(/C=C\CNC(=O)OC)n4)C[C@H](CC(=O)O1)O3)O2` the Activity [33] was “Active”, the Activity [34] was 6% and the inhibition [35] was “Dose-dependent effect”. The zone of inhibition at 1 µg/disc [1] was 25 mm, the Activity [36] was “Active” and the Activity [37] was “Active”. For the same compound, the Activity [2] was “inactive”, the IC50 [3] was 6 nM and the inhibition [38] was “Active”. For the same compound, the Activity [4] was “inactive”, the GI50 [5] was 0.8 nM and the Activity [39] was 61%. For the same compound, the Activity [40] was 40%, the IC50 [6] was 2.6 nM and the inhibition [41] was “Active”. The GI50 [7] was 0.8 nM, the zone of inhibition at 0.5 µg/disc [42] was 21 mm and the IC50 [8] was 1.8 nM. For the same compound, the Activity [9] was “inactive”, the inhibition at 100 µM [43] was 27% and the Activity [44] was “Active”. For the same compound, the inhibition [45] was “Active”, the inhibition [10] was “inactive” and the GI50 [11] was 0.3 nM. The zone of inhibition at 1 µg/disc [12] was 36 mm, the Activity [46] was “Active” and the Activity [47] was “Active”. The Activity [48] was “Active”.
Compound `C[C@@H]1C[C@@H]([C@H](O)CC2CC(=O)NC(=O)C2)C(=O)[C@@H](C)C1` [CYCLOHEXIMIDE] has a zone of inhibition at 0.5 µg/disc [49] of 30 mm.
